Activity calls are given as the source filed them. The calls are words filed in the database; no cut-off is given here.
Columns and labels:
[1] = test system: HCT-8; experiment: Antiproliferative activity against human HCT8 cells at 10 uM after 72 hrs by MTT assay relative to control; type: functional
How it was run: (§1)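 Cells treated with or without compound at 10 μM for 72 h, proliferation measured by MTT (4 h, formazan in DMSO, 570 nm). Inhibition (%) relative to untreated cells; mean ± SD of three independent experiments.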

[2] = test system: DLD-1; experiment: Antiproliferative activity against human DLD1 cells at 10 uM after 72 hrs by MTT assay relative to control; type: functional; how it was run: as §1
[3] = test system: HCT-8; experiment: Antiproliferative activity against human HCT8 cells after 72 hrs by MTT assay; type: functional, cell-based; details: HCT-8, 72 h
How it was run: (§2)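 HCT-8, DLD-1 and CCD841 cells seeded in 96-well plates, exposed to vehicle or compound for 72 h. MTT (5 mg/mL in PBS) added for a further 4 h, formazan dissolved in DMSO, absorbance read at 570 nm. IC50 taken as the concentration inhibiting 50% of proliferation; mean ± SD of three independent experiments.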

[4] = test system: DLD-1; experiment: Antiproliferative activity against human DLD1 cells after 72 hrs by MTT assay; type: functional, cell-based; details: DLD-1, 72 h; how it was run: as §2
[5] = Cytotoxicity against human CCD-841 cells after 72 hrs by MTT assay; type: cell-based; details: CCD-841, 72 h; how it was run: as §2
[6] = test system: DLD-1; experiment: Antiproliferative activity against human DLD1 cells after 72 hrs in presence of ASA by MTT assay; type: functional, cell-based; details: DLD-1, 72 h; how it was run: as §2
[7] = test system: HCT-8; experiment: Antiproliferative activity against human HCT8 cells after 72 hrs in presence of ASA by MTT assay; type: functional, cell-based; details: HCT-8, 72 h; how it was run: as §2
[8] = test system: HCT-8; experiment: Induction of apoptosis in human HCT8 cells assessed as increase in cleaved PARP expression after 24 hrs by Western blotting analysis; type: functional, cell-based
How it was run: (§3)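 HCT-8 cells (1 × 10^6/well, six-well plates) left overnight, then given 0.1% DMSO or compound (0, 2.5, 5, 10 μM) for 24 h. Lysed 30 min at 4 °C, cleared at 15000 rpm, protein by BCA. 20 μg per lane on 7.5% SDS-PAGE, moved to PVDF, blocked in 5% milk/TBS-0.05% Tween 20. Probed for caspase 3, cleaved caspase 3, PARP, cleaved PARP and GAPDH; ECL detection.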

[9] = test system: Mus musculus; experiment: Toxicity in BALB/c mouse xenografted with human HCT8 cells assessed as change in body weight at 60 mg/kg, ip administered daily for 32 days; type: organism-based; details: in vivo, 768 h
How it was run: (§4)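 Male BALB/c nude mice (5–6 weeks, 18–20 g) inoculated s.c. with 1 × 10^7 HCT-8 cells. At tumours of 180–200 mm³, mice randomized and dosed i.p. daily for 32 days with 60 mg/kg or an equal volume of Tween 80/PBS (5:95) vehicle. Caliper length and width every 4 days, TV = width² × length/2. Tumour weight and body weight also recorded; n = 6 per group, mean ± SD.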

[10] = test system: HCT-8; experiment: Cell cycle arrest in human HCT8 cells assessed as accumulation at G1 phase at 2.5 uM after 24 hrs by propidium iodide staining based flow cytometry (reference value: 48.08%); type: functional
[11] = test system: HCT-8; experiment: Cell cycle arrest in human HCT8 cells assessed as accumulation at G0/G1 phase after 24 hrs by propidium iodide staining based flow cytometry; type: functional
[12] = test system: HCT-8; experiment: Induction of apoptosis in human HCT8 cells assessed as increase in cleaved caspase3 expression after 24 hrs by Western blotting analysis; type: functional, cell-based; how it was run: as §3
[13] = test system: HCT-8; experiment: Cell cycle arrest in human HCT8 cells assessed as accumulation at S phase at 10 uM after 24 hrs by propidium iodide staining based flow cytometry (reference value: 36.19%); type: functional
[14] = test system: HCT-8; experiment: Induction of apoptosis in human HCT8 cells assessed as late apoptotic cells at 2.5 uM after 24 hrs by Annexin V-FITC/propidium iodide staining based flow cytometry (reference value: 2.4%); type: functional
[15] = test system: HCT-8; experiment: Cell cycle arrest in human HCT8 cells assessed as accumulation at G2 phase at 2.5 uM after 24 hrs by propidium iodide staining based flow cytometry (reference value: 23.77%); type: functional
[16] = test system: HCT-8; experiment: Induction of apoptosis in human HCT8 cells assessed as late apoptotic cells at 10 uM after 24 hrs by Annexin V-FITC/propidium iodide staining based flow cytometry (reference value: 2.4%); type: functional
[17] = test system: HCT-8; experiment: Cell cycle arrest in human HCT8 cells assessed as accumulation at G2 phase at 10 uM after 24 hrs by propidium iodide staining based flow cytometry (reference value: 23.77%); type: functional
[18] = test system: HCT-8; experiment: Induction of apoptosis in human HCT8 cells assessed as late apoptotic cells at 5 uM after 24 hrs by Annexin V-FITC/propidium iodide staining based flow cytometry (reference value: 2.4%); type: functional
[19] = test system: HCT-8; experiment: Induction of apoptosis in human HCT8 cells assessed as early apoptotic cells at 2.5 uM after 24 hrs by Annexin V-FITC/propidium iodide staining based flow cytometry (reference value: 0.25%); type: functional
[20] = Selectivity index, ratio of IC50 for human CCD-841 cells to IC50 for DLD1 human cells; type: toxicity; details: CCD-841 cells versus DLD1 cells
How it was run: (§5)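 Ratio of the CCD841 MTT IC50 to the HCT-8 or DLD-1 IC50, each IC50 from a 72 h MTT assay (570 nm), mean of three independent experiments.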

[21] = test system: HCT-8; experiment: Antitumor activity against human HCT8 cells xenografted in BALB/c mouse assessed as reduction in tumor weight at 60 mg/kg, ip administered daily for 32 days measured every 4 days during compound dosing relative to control; type: functional; set-up: scale not given: the % may be the effect or the level left; how it was run: as §4
[22] = Selectivity index, ratio of IC50 for human CCD-841 cells to IC50 for HCT8 human cells; type: toxicity; details: CCD-841 cells versus HCT8 cells, read-out: Ratio IC50; how it was run: as §5
[23] = test system: HCT-8; experiment: Cell cycle arrest in human HCT8 cells assessed as accumulation at G1 phase at 10 uM after 24 hrs by propidium iodide staining based flow cytometry (reference value: 48.08%); type: functional
[24] = test system: HCT-8; experiment: Induction of reactive oxygen species generation in human HCT8 cells at 2.5 to 10 uM after 24 hrs by DCFH-DA staining based flow cytometry; type: functional, cell-based
How it was run: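 HCT-8 cells exposed to 0, 2.5, 5 or 10 μM for 24 h, loaded with 10 μM DCFH-DA at 37 °C for 20 min, washed three times in PBS. Intracellular ROS as DCF fluorescence by flow cytometry, Ex/Em 488/530 nm.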

[25] = test system: HCT-8; experiment: Induction of apoptosis in human HCT8 cells assessed as early apoptotic cells at 10 uM after 24 hrs by Annexin V-FITC/propidium iodide staining based flow cytometry (reference value: 0.25%); type: functional
[26] = test system: HCT-8; experiment: Antitumor activity against human HCT8 cells xenografted in BALB/c mouse assessed as reduction in tumor volume at 60 mg/kg, ip administered daily for 32 days measured every 4 days during compound dosing; type: functional, organism-based; how it was run: as §4
[27] = test system: HCT-8; experiment: Induction of apoptosis in human HCT8 cells assessed as early apoptotic cells at 5 uM after 24 hrs by Annexin V-FITC/propidium iodide staining based flow cytometry (reference value: 0.25%); type: functional
[28] = test system: HCT-8; experiment: Cell cycle arrest in human HCT8 cells assessed as accumulation at G1 phase at 5 uM after 24 hrs by propidium iodide staining based flow cytometry (reference value: 48.08%); type: functional
[29] = test system: HCT-8; experiment: Cell cycle arrest in human HCT8 cells assessed as accumulation at S phase at 2.5 uM after 24 hrs by propidium iodide staining based flow cytometry (reference value: 36.19%); type: functional
[30] = test system: HCT-8; experiment: Cell cycle arrest in human HCT8 cells assessed as accumulation at G2 phase at 5 uM after 24 hrs by propidium iodide staining based flow cytometry (reference value: 23.77%); type: functional
[31] = test system: HCT-8; experiment: Cell cycle arrest in human HCT8 cells assessed as accumulation at S phase at 5 uM after 24 hrs by propidium iodide staining based flow cytometry (reference value: 36.19%); type: functional
[32] = test system: HCT-8; experiment: Induction of apoptosis in human HCT8 cells after 24 hrs by Annexin V-FITC/propidium iodide staining based flow cytometry; type: functional, cell-based

## CC(=O)Oc1ccccc1C(=O)Oc1ccccc1/C=C/C(=O)c1ccc(C#N)cc1
[1]
  Activity: Active
[2]
  Activity: Active

## CC(=O)Oc1ccccc1C(=O)Oc1ccccc1/C=C/C(=O)c1ccc(Cl)cc1
[1]
  Activity: >50%
[2]
  Activity: >50%

## CC(=O)Oc1ccccc1C(=O)Oc1ccc(F)cc1/C=C/C(=O)c1ccc(Cl)cc1
[3]
  IC50: 2.7 µM
[1]
  Activity: >50%
[2]
  Activity: >50%
[4]
  IC50: 3.5 µM

## COc1ccc(/C=C/C(=O)c2ccc(Cl)cc2)c(OC(=O)c2ccccc2OC(C)=O)c1
[1]
  Activity: Active
[2]
  Activity: Active

## CC(=O)Oc1ccccc1C(=O)Oc1ccccc1/C=C/C(=O)c1ccc(C)cc1
[1]
  Activity: Active
[2]
  Activity: Active

## CC(=O)Oc1ccccc1C(=O)Oc1ccccc1/C=C/C(=O)c1ccc([N+](=O)[O-])cc1
[1]
  Activity: >50%
[2]
  Activity: >50%

## CC(=O)Oc1ccccc1C(=O)O [ASPIRIN]
[3]
  IC50: > 100 µM
[4]
  IC50: > 100 µM

## CC(=O)Oc1ccccc1C(=O)Oc1ccc(Cl)cc1/C=C/C(=O)c1ccc(Cl)cc1
[1]
  Activity: Active
[2]
  Activity: Active

## CC(=O)Oc1ccccc1C(=O)Oc1ccc(C)cc1/C=C/C(=O)c1ccc(Cl)cc1
[1]
  Activity: Active
[2]
  Activity: Active

## CC(=O)Oc1ccccc1C(=O)Oc1ccccc1/C=C/C(=O)c1ccc(Br)cc1
[1]
  Activity: Active
[2]
  Activity: Active

## COc1ccc(C(=O)/C=C/c2ccccc2OC(=O)c2ccccc2OC(C)=O)cc1
[1]
  Activity: Active
[2]
  Activity: Active

## O=c1[nH]cc(F)c(=O)[nH]1 [FLUOROURACIL]
[5]
  IC50: 35.7 µM

## O=C(/C=C/c1cc(F)ccc1O)c1ccc(Cl)cc1
[3]
  IC50: 25.6 µM
[6]
  IC50: 8 µM
[4]
  IC50: 13.2 µM
[7]
  IC50: 9.3 µM

## COc1cccc(/C=C/C(=O)c2ccc(Cl)cc2)c1OC(=O)c1ccccc1OC(C)=O
[1]
  Activity: Active
[2]
  Activity: Active

## CC(=O)Oc1ccccc1C(=O)Oc1ccc(Br)cc1/C=C/C(=O)c1ccc(Cl)cc1
[1]
  Activity: Active
[2]
  Activity: Active

## COc1ccc(O)c(/C=C/C(=O)c2ccc(Cl)cc2)c1
[3]
  IC50: 19.7 µM
[6]
  IC50: 6.9 µM
[4]
  IC50: 14.7 µM
[7]
  IC50: 6.3 µM

## COc1ccc(OC(=O)c2ccccc2OC(C)=O)c(/C=C/C(=O)c2ccc(Cl)cc2)c1
[8]
  Activity: Dose-dependent effect
[9]
  Activity: Non-Toxic
[10]
  Activity: 48.08%
[3]
  IC50: 2.4 µM
[11]
  Activity: Dose-dependent effect
[12]
  Activity: Dose-dependent effect
[13]
  Activity: 34.77%
[14]
  Activity: 6.41%
[15]
  Activity: 17.76%
[16]
  Activity: 37.01%
[17]
  Activity: 8.77%
[18]
  Activity: 13.49%
[19]
  Activity: 9.7%
[20]
  selectivity ratio: 7.2
[21]
  Activity: 42%
[22]
  selectivity ratio: 8
[23]
  Activity: 56.46%
[24]
  Activity: Active
[1]
  Activity: >50%
[25]
  Activity: 21.46%
[2]
  Activity: >50%
[26]
  Activity: Active
[27]
  Activity: 14.22%
[4]
  IC50: 2.7 µM
[28]
  Activity: 51.03%
[29]
  Activity: 34.16%
[30]
  Activity: 10.82%
[31]
  Activity: 38.16%
[5]
  IC50: 19.4 µM
[32]
  Activity: Dose-dependent effect

Reference: ChEMBL document CHEMBL4257550, “Novel hybrids derived from aspirin and chalcones potently suppress colorectal cancer in vitro and in vivo” (Medchemcomm, 2018)
